HNF4A DNA FP – change in binding of human HNF4 alpha to DNA; activity change, % at 10 µM; 360,000 compounds, 0.3% hits; AID 1224865; P41235; HNF4a-FITC DNA binding, fluorescence polarization, 1 h; in the data active = activity change above about 30%, passing the limit was not always enough
Tb MetRS inh – Trypanosoma brucei MetRS inhibition | purified T. brucei MetRS, ATP depletion, Kinase-Glo luminescence | inhibition, % at 11.9 µM | 360,000 compounds, 0.4% hits | AID 624268;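 active = inhibition above a per-plate cutoff of the control wells' mean inhibition plus 3 SD, cut at about 5.5% in these data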;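 note: 0% = DMSO wells median and 100% = median of wells with control inhibitor compound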
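System: purified T. brucei MetRS enzyme / Detection: Kinase-Glo luciferase luminescence reporting remaining unconsumed ATP / Medium: HEPES buffer with MgCl2, KCl, DTT, spermine, BSA, pyrophosphatase / Replication: singlicate, one well per compound / Evaluation: percent inhibition relative to median high and low control wells / Schedule: 2 h aminoacylation at 25 °C after 15 min preincubation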
Rpn11 block – blocks the human proteasome subunit Rpn11 | human 26S proteasome, Ub4-pepOG fluorescence polarization; 20S core pre-blocked with epoxomicin | O00487 | inhibition, % at 20 µM | 360,000 compounds, 0.59% hits | AID 588493;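 active = inhibition at 20 µM, scaled to each plate's controls, above about 33%, limit read from the data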
PREPL inh – inhibits the human prolyl oligopeptidase-like enzyme. Q4J6C6. recombinant PREPL, fluorescence polarization activity-based probe. inhibition, % at 5.96 µM. 320,000 compounds, 0.68% hits. AID 2751;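 note: 0% = enzyme with DMSO and 100% = wells lacking enzyme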
Target sequence (Q4J6C6 whole entry, looked up): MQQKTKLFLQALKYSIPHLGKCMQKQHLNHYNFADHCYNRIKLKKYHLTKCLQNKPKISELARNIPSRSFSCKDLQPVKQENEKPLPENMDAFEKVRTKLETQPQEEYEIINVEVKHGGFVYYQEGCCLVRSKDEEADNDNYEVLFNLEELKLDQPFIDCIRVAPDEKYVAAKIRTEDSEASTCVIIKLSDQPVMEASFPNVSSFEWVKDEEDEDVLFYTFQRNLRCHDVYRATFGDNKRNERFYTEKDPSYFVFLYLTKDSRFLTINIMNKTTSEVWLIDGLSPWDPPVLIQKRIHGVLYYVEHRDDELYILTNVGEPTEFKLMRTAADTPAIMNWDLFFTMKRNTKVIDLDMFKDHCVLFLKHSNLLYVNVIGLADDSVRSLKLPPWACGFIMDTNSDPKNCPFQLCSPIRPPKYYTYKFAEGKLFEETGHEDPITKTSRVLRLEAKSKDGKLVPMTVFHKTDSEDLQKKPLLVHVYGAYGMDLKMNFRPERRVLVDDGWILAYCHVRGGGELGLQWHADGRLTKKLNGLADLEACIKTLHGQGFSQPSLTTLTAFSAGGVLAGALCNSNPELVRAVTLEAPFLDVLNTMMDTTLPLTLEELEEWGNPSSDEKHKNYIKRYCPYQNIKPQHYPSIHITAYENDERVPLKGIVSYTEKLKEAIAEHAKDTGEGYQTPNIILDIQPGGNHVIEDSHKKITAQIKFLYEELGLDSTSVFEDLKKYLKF
CSN deneddyl inh – blocks human CSN-mediated cullin deneddylation; Q92905; Purified CSN, SCF-Nedd8-OG deneddylation, fluorescence polarization; inhibition, % at 12.5 µM; 360,000 compounds, 0.38% hits;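 active = pattern-corrected inhibition above about 35%, with an unprinted fluorescence ratio check between 0.5 and 1.5, limit read from the data, passing the limit was not always enough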;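 note: 0% = enzyme with substrate and 100% = substrate without enzyme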
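test system = HEK293T-derived human Csn5 enzyme | amount = 0.24 nM Csn5 enzyme, final concentration | medium = Tris/NaCl/DTT buffer, pH 7.5 | schedule = 90 min reaction at room temperature | signal = FP | evaluation = inhibition of Csn5 cleavage, % | compound dosing = single dose of 12.5 µM compound with 0.25% DMSO | probe or stimulus = 10 nM SCFSkp2-Nedd8OG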
Neddyl block – cullin neddylation inhibition. P61081+Q13564. TR-FRET cullin neddylation, biochemical. inhibition, % at 25 µM. 360,000 compounds, 0.58% hits. AID 651699; in the data active = inhibition above about 36%
PREPL inh cf – human PREPL inhibition, confirmation; shares compounds with PREPL inh; recombinant PREPL, fluorescence polarization activity probe; inhibition, % at 5.96 µM; AID 2803; 2,000 compounds, 67% hits;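 note: 0% = protein with DMSO and 100% = wells lacking protein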
* marks the source's active call; other numbers are inactive results; ! = not active in a repeat. Only some compounds are listed: those with a hit (about 2.4% of all), similar ones and a draw of the others. Cut-off read from the data, not from the text of the source, unless noted: active = inhibition above about 43%; inactive = the rest.

`C#CCOCCOCCOCCNc1nc(N2CCN(C(=O)CCCCCCCCCCNC(=O)[C@@H](CCSC)n3cc(CCO)nn3)CC2)nc(N2CCN(C(=O)CCCCCCCCCCNC(=O)[C@H](CO)n3cc(CCCCCN)nn3)CC2)n1` gave HNF4A DNA FP 19, Tb MetRS inh 0, Rpn11 block 1, PREPL inh 48*, CSN deneddyl inh 5, Neddyl block -3 and PREPL inh cf 49*.
`Cc1ccc(NS(=O)(=O)c2c(C(=O)N3CCCCCC3)c(C)n(C)c2C)c(Cl)c1` gave HNF4A DNA FP 3, Tb MetRS inh 0, Rpn11 block -6, PREPL inh 12, CSN deneddyl inh -5 and Neddyl block 11.
Screening CCN1CCc2c(sc(NC(=O)Nc3ccc(Cl)c(Cl)c3)c2C(N)=O)C1 returned HNF4A DNA FP -84, Tb MetRS inh 0, Rpn11 block -110, PREPL inh 70*, CSN deneddyl inh -70 and PREPL inh cf 54*.
`COc1ccc(CC2(CO)CCN(S(=O)(=O)c3cccc4cccnc34)CC2)cc1` gave HNF4A DNA FP 0, Tb MetRS inh 0, Rpn11 block -4, PREPL inh 51*, CSN deneddyl inh -1, Neddyl block -8 and PREPL inh cf 42.
`Cc1ccc(-c2cc(C(=O)N3CCCCC3)c3ccccc3n2)cc1C` gave HNF4A DNA FP 24, Tb MetRS inh 0, Rpn11 block 0, PREPL inh -2, CSN deneddyl inh -6 and Neddyl block 16.
`Cn1nc(-c2ccc(Cl)cc2)nc2c(=O)n(C)c(=O)nc1-2` gave PREPL inh 44* and PREPL inh cf 60*.
Screening C=CCN(CC=C)Cc1cc(=O)oc2cc(C)c(Cl)cc12 returned HNF4A DNA FP 1, Tb MetRS inh 1, Rpn11 block 7, CSN deneddyl inh -2 and Neddyl block 3.
COc1ccc(C2CC(C(F)(F)F)n3nc(C(=O)Nc4ccc5c(c4)OCO5)cc3N2)cc1 (centres undefined) was read as HNF4A DNA FP 1, Tb MetRS inh -1, Rpn11 block -9, PREPL inh 49*, CSN deneddyl inh 1, Neddyl block 18 and PREPL inh cf 38.
Screening c1coc(CNc2ncnc3nc[nH]c23)c1 returned HNF4A DNA FP 0, Tb MetRS inh -1, Rpn11 block -1, PREPL inh -3, CSN deneddyl inh 3 and Neddyl block 1.
Oc1c(C=NCc2ccc(F)cc2)[nH]c2ccc(Br)c(Cl)c12 was read as PREPL inh -27.
`CC1(C)Oc2ccc3ccc(=O)oc3c2C[C@H]1O[C@@H]1O[C@H](CO)[C@@H](O)[C@H](O)[C@H]1O` gave HNF4A DNA FP -3, Tb MetRS inh 0, Rpn11 block -4, PREPL inh 8 and CSN deneddyl inh -6.
`Cc1cccc(NC(=O)CCC(=O)OCc2ccc(Br)cc2)c1` gave HNF4A DNA FP 0, Tb MetRS inh 0, Rpn11 block -1, PREPL inh 3, CSN deneddyl inh -8 and Neddyl block 9.
`Cc1ccc(C(=O)C(C)OC(=O)Cn2c(C)csc2=O)cc1` (centres undefined) gave HNF4A DNA FP 0, Tb MetRS inh 0, Rpn11 block -11, PREPL inh 5, CSN deneddyl inh 4 and Neddyl block 7.
CCN(C(=O)CN1CCN(S(=O)(=O)c2cc(Cl)ccc2Cl)CC1)c1c(N)n(Cc2ccccc2)c(=O)[nH]c1=O was read as HNF4A DNA FP 0, Tb MetRS inh -1, Rpn11 block -4, PREPL inh 64*, CSN deneddyl inh 2, Neddyl block 7 and PREPL inh cf 61*.
`CC(C)CCC(CCNCc1ccccn1)c1ccc(Cl)cc1` (centres undefined) gave HNF4A DNA FP -1, Tb MetRS inh 0, Rpn11 block 3, PREPL inh 25, CSN deneddyl inh 5 and Neddyl block 2.
O=C(C[C@@H]1C/C=C\C[C@H](Cc2ccc(F)cc2)C(=O)OC[C@H]2CCCN2C1=O)N[C@H](CO)Cc1ccccc1 was read as HNF4A DNA FP 4, Tb MetRS inh 0, Rpn11 block -2, PREPL inh 46*, CSN deneddyl inh -4, Neddyl block -13 and PREPL inh cf 43.
Cc1ccsc1/C=N/Nc1nc2ccccc2s1 was read as HNF4A DNA FP -3, Tb MetRS inh -1, Rpn11 block 7, PREPL inh 46*, CSN deneddyl inh -4, Neddyl block 6 and PREPL inh cf 55*.
Cc1cccc(-c2ccc(O)cc2CN2CCN(c3ncc(Cc4ccccc4)cn3)CC2)c1 was read as HNF4A DNA FP 7, Tb MetRS inh 0, CSN deneddyl inh 0 and Neddyl block -1.
Screening C#CCn1cc(/C=N/Nc2nc3ccccc3[nH]2)c2ccccc21 returned HNF4A DNA FP 1, Tb MetRS inh 9.0*, Rpn11 block 19, PREPL inh 55*, CSN deneddyl inh -3, Neddyl block 17 and PREPL inh cf 63*.
For Cc1ccccc1OCC(O)Cn1c(=N)n(CCN2CCOCC2)c2ccccc21 (centres undefined) the results were HNF4A DNA FP -1, Tb MetRS inh -2, Rpn11 block -3, PREPL inh 56*, CSN deneddyl inh 0, Neddyl block 0 and PREPL inh cf 45*!.
`O=C(C1=C[C@@H](c2ccc(Br)cc2)C[C@@H](OCc2ccc(CO)cc2)O1)N1CCN(Cc2ccc3c(c2)OCO3)CC1` gave HNF4A DNA FP 5, Tb MetRS inh 4, Rpn11 block 10, PREPL inh 45*, CSN deneddyl inh -9, Neddyl block -33 and PREPL inh cf 59*.
For C/C(=N\Nc1nc2ccccc2s1)c1cccs1 the results were HNF4A DNA FP 8, Tb MetRS inh 0, Rpn11 block 1, PREPL inh 45*, CSN deneddyl inh 3, Neddyl block 15 and PREPL inh cf 51*.
